Screening results: PubChem, several laboratories
In the library only some 1.8% were active in any assay of this set; here they are far more common.
SIAE inh: human SIAE inhibition, primary screen | AID 1053197 | inhibition, % at 9.66 µM | actives 0.69% (n = 370,000) | SIAE FP-Rh probe binding, fluorescence polarization;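 active = inhibition above a cutoff: mean of compounds within the control limits plus 3 SD of those, cut at about 17% in these data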;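 note: 0% = plate median of compound wells and 100% = probe without SIAE protein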
ABHD4 inh: inhibitors of mouse ABHD4 | Q8VD66 | inhibition, % at 8.92 µM | actives 0.54% (n = 370,000) | AID 720543 | purified mABHD4, FP-Rh probe fluorescence polarization;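 active = inhibition exceeding the mean over every tested compound plus 3 SD, cut at about 30% in these data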;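 note: 0% = plate median of compound wells and 100% = S159A mutant with DMSO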
Target sequence (Q8VD66 whole entry, looked up): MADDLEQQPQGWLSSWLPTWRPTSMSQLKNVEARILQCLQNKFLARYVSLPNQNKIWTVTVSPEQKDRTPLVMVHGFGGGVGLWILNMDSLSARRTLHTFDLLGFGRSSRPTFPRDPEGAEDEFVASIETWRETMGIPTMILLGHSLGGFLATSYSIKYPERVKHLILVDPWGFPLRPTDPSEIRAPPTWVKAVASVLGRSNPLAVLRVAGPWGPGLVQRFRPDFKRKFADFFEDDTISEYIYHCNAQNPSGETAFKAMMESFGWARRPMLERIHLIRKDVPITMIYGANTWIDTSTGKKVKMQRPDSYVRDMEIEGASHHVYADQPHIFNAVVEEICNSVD
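Assay system: wild-type mouse ABHD4 protein; compound: single nominal dose of 8.92 µM, 0.89% DMSO final; schedule: 45 min + 60 min at 25 °C; measured by: FP readout, ex 525 nm / em 598 nm; evaluation: % inhibition of FP-Rh probe binding versus controls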
TCR CD3 inh: inhibitors of human TCR-CD3 interaction; TAMRA-labeled TCR probe fluorescence, biochemical; inhibition, % at 9.4 µM; actives 0.37% (n = 360,000);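 note: recombinant mutant TCR 2C K166C tagged with TAMRA read by polarization; 0% = receptor in buffer alone and 100% = receptor with positive control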
HTRA1 inhibitor: blocks human HTRA1 serine peptidase; inhibition, % at 5.96 µM; Q92743; AID 504803; recombinant HTRA1, FP-rhodamine activity-based probe, fluorescence polarization; actives 0.5% (n = 340,000); in the data active = inhibition above about 36%;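 note: 0% = enzyme with DMSO and 100% = wells lacking enzyme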
ARNT-TACC3 inh: disruptors of human ARNT/TACC3 interaction. Q9Y6A5. AlphaScreen His-ARNT PAS-B/GST-TACC3 binding, luminescence; TACC3 fragment carries E629A point mutation. inhibition, % at 9.99 µM. actives 0.66% (n = 390,000). AID 623870;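 active = mean inhibition of replicates at least 50% and at least half of replicates each reaching 50%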;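 note: 0% = complete ARNT plus TACC3 wells and 100% = ARNT alone without TACC3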
BSA TAMRA ctr: BSA probe counter-screen for TCR-CD3 inhibitors; shares compounds with TCR CD3 inh; inhibition, % at 9.4 µM; actives 10% (n = 1,200); TAMRA-labeled BSA probe fluorescence counterscreen; AID 652035; in the data active = inhibition above about 23%;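 note: 0% = buffer low control and 100% = reference high control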
TCR-CD3 conf: TCR-CD3 interaction inhibition, confirmation. shares compounds with TCR CD3 inh. TAMRA-labeled TCR probe fluorescence binding assay. inhibition, % at 9.4 µM. actives 48% (n = 1,200)
Numbers without * were called inactive; / = no result shown. Cut-off read from the data, not from the text of the source, unless noted: active = inhibition above about 19%; inactive = the rest.

SMILES	SIAE inh	ABHD4 inh	TCR CD3 inh	HTRA1 inhibitor	ARNT-TACC3 inh	BSA TAMRA ctr	TCR-CD3 conf
Oc1ccc(Br)cc1/C=N/n1c(COc2ccccc2)n[nH]c1=S	5	0	20*	11	3	3	14
CO[C@@H]1CN(C)C(=O)c2ccc(NC(=O)c3ccccc3)cc2OC[C@H](C)N(C(C)=O)C[C@H]1C	/	/	/	/	-3	/	/
O=C(N/N=C/c1cc(Br)ccc1O)c1cccc(N2CCCC2=O)c1	-7	5	30*	16	11	-6	26*
O=C(O)c1ccc(NS(=O)(=O)c2cccc3cccnc23)cc1	1	-2	4	1	-8	/	/
CCNC(=S)NNC(=O)c1cccn(Cc2ccc(Cl)cc2Cl)c1=O	4	8	20*	8	-25	2	17
Cc1ccc(S(=O)(=O)N(C)C[C@@H]2OCCCC[C@H](C)Oc3ccc(NC(=O)c4ccccc4)cc3C(=O)N([C@@H](C)CO)C[C@H]2C)cc1	/	/	/	/	-11	/	/
CN(C)S(=O)(=O)c1cccc(NC(=S)NNC(=O)c2cc3ccccc3cc2O)c1	-14	-26	23*	25	28	-11	13
CCN(CC)CCC(c1cc(OC)c(OC)c(OC)c1)c1c(OC)cc(OC)c2ccc(=O)oc12 (configuration not stated)	1	0	96*	-3	5	7	0
Oc1c(C=Nc2cccc3cccnc23)sc2ccccc12	-3	-66	29*	/	/	60*	28*
Clc1ccc2nc(CSCc3ccccc3)cn2c1	1	-5	39*	1	0	2	1
Brc1cccc(C=Nc2cccc3ncccc23)c1	3	-1	2	10	32	/	/
C[C@@H]1CN([C@H](C)CO)C(=O)c2cccc(NC(=O)C3CC3)c2O[C@@H]1CN(C)S(=O)(=O)c1ccc(Cl)cc1	/	/	/	/	-7	/	/
COc1ccc(NC(=O)Nc2ccc3c(c2)C(=O)N([C@@H](C)CO)C[C@H](C)[C@H](CN(C)C(=O)Nc2ccccc2)O3)cc1	/	/	/	/	-3	/	/
Cc1cccc(-c2noc(CCCC(=O)N3CCOCC3)n2)c1	0	-1	37*	4	-1	5	3
CCN(CC)S(=O)(=O)c1ccc(NC(=O)Nc2cccc(C(F)(F)F)c2)cc1	-335	-235	81*	-133	8	24*	54*
CCn1ccc(C(=O)NC2C(=O)N3C(C(=O)O)=C(C)CSC23)n1 (configuration not stated)	-2	-3	7	3	-6	/	/
O=C(Cn1nnc(-c2ccccc2)n1)N/N=C/c1cccc([N+](=O)[O-])c1	5	-2	9	-1	1	/	/
CCc1ccccc1NC(=O)NNC(=O)c1ccc2ccccc2c1O	16	11	26*	18	/	-4	22*
CCCN(C)C[C@@H]1Oc2cc(C#CCOC)ccc2S(=O)(=O)N([C@@H](C)CO)C[C@@H]1C	/	/	/	/	13	/	/
CC(C)C1O/C(=N/C(=O)Nc2ccc(Cl)c(Cl)c2)NC1=O (configuration not stated)	-105	-59	35*	-20	29	1	4
CN(CC1CCOCC1)C(=O)CC1C(=O)NCCN1C/C=C/c1ccccc1 (configuration not stated)	-2	0	95*	3	-3	-1	0
CCC(C)Sc1ccc(-c2nc3ccc(C)cn3c2NC2CCCCC2)cc1 (configuration not stated)	/	/	/	-12	-9	/	/
CC(C)NC(=O)Nc1ccc2c(c1)C(=O)N([C@H](C)CO)C[C@H](C)[C@@H](CN(C)C(=O)Nc1ccc(F)cc1)OCCCC[C@@H](C)O2	/	/	/	/	-1	/	/
O=C(CNC(=O)c1cccc(Br)c1)N/N=C/c1cc(Br)cc(Br)c1O	8	7	48*	17	16	-13	36*
CN(Cc1ccccc1)CC(O)COc1ccc(CNCCc2ccncc2)cc1 (configuration not stated)	-8	-13	0	2	10	/	/
SMILES	SIAE inh	ABHD4 inh	TCR CD3 inh	HTRA1 inhibitor	ARNT-TACC3 inh	BSA TAMRA ctr	TCR-CD3 conf
CC(C)CC#Cc1cnc2c(c1)C(=O)N([C@H](C)CO)C[C@@H](C)[C@H](CN(C)Cc1ccccc1F)O2	/	/	/	/	12	/	/
COC(=O)COc1ccc(C(C2C(=O)CC(C)(C)CC2=O)C2C(=O)CC(C)(C)CC2=O)cc1	-1	0	20*	2	-16	1	3
C[C@@H]1CN([C@@H](C)CO)C(=O)c2cc(NC(=O)c3ccncc3)ccc2O[C@@H]1CN(C)Cc1ccc(Oc2ccccc2)cc1	/	/	/	/	9	/	/
COc1cccc(N2CCN(c3ncnc4c3[nH]c3ccccc34)CC2C)c1 (configuration not stated)	11	15	-1	/	/	/	/
O=C(CN1C(=O)c2ccccc2S1(=O)=O)NC1CCCC1	4	3	22*	5	1	-1	2
C[C@@H]1CN([C@H](C)CO)C(=O)Cc2cc(NS(=O)(=O)c3cn(C)cn3)ccc2O[C@H]1CN(C)S(C)(=O)=O	/	/	/	/	-33	/	/
COc1cccc(C(=O)Nc2ccc3c(c2)OC[C@@H](C)N(C(=O)C2CCOCC2)C[C@@H](C)[C@H](OC)CN(C)C3=O)c1	/	/	/	/	4	/	/
COC(=O)[C@@H]1[C@@H](CO)[C@@H]2Cn3c(cccc3=O)[C@@H]2N1C(=O)C1CCC1	/	/	/	/	-10	/	/
Cn1c(SCC(=O)c2ccc(O)c(O)c2)nnc1-c1cccs1	10	24	23*	18	0	-12	17
Cn1c(SCC(=O)N/N=C/c2cc([N+](=O)[O-])ccc2O)nnc1-c1ccccc1	5	5	21*	8	4	-4	14
Cc1cc(/C=N/n2c(COc3ccccc3C)nc3ccccc3c2=O)c(O)c([N+](=O)[O-])c1	10	3	21*	32	7	14	53*
CC(=O)Nc1cccc(NC(=O)COc2ccccc2C)c1	0	0	21*	8	4	3	0
C[C@@H]1CN([C@H](C)CO)C(=O)c2cc(NC(=O)Nc3ccc(C(F)(F)F)cc3)ccc2O[C@H]1CN(C)S(=O)(=O)c1ccc(Cl)cc1	-159	-99	54*	-89	-1	25*	52*
CCC(C)(C)NC(=O)Cc1ccc(Cl)cc1	1	1	33*	/	/	-7	-1
CC1=Nc2ccccc2/C1=C/c1nc(-c2ccc(C)s2)oc1O	-18	15	19*	21	-5	20	3
CC1CCC(NC(=O)c2cc3ccccc3cc2O)CC1 (configuration not stated)	13	1	4	-25	/	/	/
CNC[C@H]1Oc2ccc(NC(=O)Nc3ccccc3)cc2CC(=O)N([C@@H](C)CO)C[C@H]1C	/	/	/	/	-5	/	/
